The results in this text go back to ChEMBL document CHEMBL1144035, “Synthesis, cytostatic and anti-HCV activity of 6-(N-substituted aminomethyl)-, 6-(O-substituted hydroxymethyl)- and 6-(S-substituted sulfanylmethyl)purine nucleosides” (Bioorg Med Chem, 2008).

Molecules are shown by their SMILES. Calls of active or inactive are those of the source. No cut-off for these calls is given here.

The subject of experiment [1] is HL-60. Kind of experiment: Cell cycle arrest in human HL60 cells by accumulation at G2/M phase at 1 umol/L by flow cytometry relative to control. The experiment is classed as functional. In outline: (§1)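 HL-60 cells exposed to compound for 72 h at the single concentration in the line; the cell-cycle phase fraction is reported as a change relative to untreated control cells.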

For experiment [2], the system named is HL-60. The experiment can be described thus: Cell cycle arrest in human HL60 cells by accumulation at G2/M phase at 5 umol/L after 72 hrs by flow cytometry. The experiment is classed as functional. (A flow cytometer gives signals particle by particle.)
The next experiment deals with HeLa. Kind of experiment: Cytostatic activity in human HeLa S3 cells assessed as inhibition of cell growth after 48 hrs by XTT assay. It is filed as functional, cell-based. For orientation: Formazan colour is commonly taken as a measure of viable cells.
Experiment [3] deals with HL-60. Kind of experiment: Cell cycle arrest in human HL60 cells by accumulation at G2/M phase at 1 umol/L after 72 hrs by flow cytometry. The experiment is classed as functional.
Experiment [4] has as its system CCRF-CEM. Kind of experiment: Cytostatic activity in human CCRF-CEM cells assessed as inhibition of cell growth after 72 hrs by XTT assay. The experiment is classed as functional, cell-based.
In experiment [5] the test system is HL-60. The experiment can be described thus: Cell cycle arrest in human HL60 cells by accumulation at G1 phase after 72 hrs by flow cytometry. The experiment is classed as functional, cell-based.
The test system of experiment [6] is CCRF-CEM. The experiment can be described thus: Cytostatic activity in human CCRF-CEM cells assessed as inhibition of cell growth after 72 hrs. It is filed as functional, cell-based. In outline:
(§2)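 Cultures from ATCC lines: mouse leukaemia L1210 (CCL 219), human promyelocytic leukaemia HL60 (CCL 240) and human T-lymphoblastoid CCRF-CEM (CCL 119). Growth inhibition was estimated from the cell count in a haematological analyzer (haemocytometer).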

The test system of experiment [7] is HL-60. The experiment can be described thus: Cell cycle arrest in human HL60 cells by accumulation at S phase at 2.5 umol/L after 72 hrs by flow cytometry. The experiment is classed as functional.
The next experiment relates to Hepatitis C virus. Kind of experiment: Antiviral activity against Hepatitis C virus 1b after 3 days. The experiment is classed as functional, organism-based, Hepacivirus hominis. Conditions: genotype 1b, 72 h.
Experiment [8] has as its system HL-60. Kind of experiment: Cell cycle arrest in human HL60 cells by accumulation at G1 phase at 5 umol/L after 72 hrs by flow cytometry. The experiment is classed as functional.
A further experiment concerns MT4. Kind of experiment: Cytotoxicity against human MT4 cells after 4 days. It is filed as functional. Conditions: MT4, 96 h. In outline: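 Cellular toxicity was measured in MT-4 cells, N = 2.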
The subject of experiment [9] is HL-60. Kind of experiment: Cell cycle arrest in human HL60 cells by accumulation at G1 phase at 1 umol/L by flow cytometry relative to control. It is filed as functional. In outline: as §1
The subject of experiment [10] is HL-60. The experiment can be described thus: Cell cycle arrest in human HL60 cells by accumulation at G1 phase at 2.5 umol/L after 72 hrs by flow cytometry. The experiment is classed as functional.
Experiment [11] has as its system HL-60. The experiment can be described thus: Cell cycle arrest in human HL60 cells by accumulation at S phase at 1 umol/L after 72 hrs by flow cytometry. It is filed as functional.
Experiment [12] relates to HL-60. Kind of experiment: Cell cycle arrest in human HL60 cells by accumulation at S phase at 1 umol/L by flow cytometry relative to control. The experiment is classed as functional. In short, it runs like this:
as §1

The test system of experiment [13] is HL-60. Kind of experiment: Cell cycle arrest in human HL60 cells by accumulation at S phase at 5 umol/L after 72 hrs by flow cytometry. It is filed as functional.
For experiment [14], the system named is HL-60. The experiment can be described thus: Cytostatic activity in human HL60 cells assessed as inhibition of cell growth after 72 hrs by XTT assay. The experiment is classed as functional, cell-based. Conditions: HL-60, 72 h.
Experiment [15] has as its system HL-60. Kind of experiment: Cell cycle arrest in human HL60 cells by accumulation at G1 phase at 1 umol/L after 72 hrs by flow cytometry. It is filed as functional.
The nature of experiment [16]: Cytotoxicity against human Huh7 cells after 3 days by MTT method. Conditions: Huh-7, 72 h. It is filed as functional. In short, it runs like this: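 Cellular toxicity was read by MTT in Huh-7 cells carrying the con-1 HCV replicon, in duplicate (N = 2).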
Experiment [17] deals with HL-60. Kind of experiment: Cell cycle arrest in human HL60 cells by depletion of cells at S phase after 72 hrs by flow cytometry. The experiment is classed as functional, cell-based.
Experiment [18] has as its system HL-60. Kind of experiment: Cell cycle arrest in human HL60 cells by accumulation at G2/M phase at 2.5 umol/L after 72 hrs by flow cytometry. The experiment is classed as functional.
Experiment [19] deals with HL-60. The experiment can be described thus: Cytostatic activity in human HL60 cells assessed as inhibition of cell growth after 72 hrs. The following applies: for IC50: HL-60, 72 h. The experiment is classed as functional, cell-based. In outline: as §2
The next experiment has as its system L1210. Kind of experiment: Cytostatic activity in mouse L1210 cells assessed as inhibition of cell growth after 72 hrs. The experiment is classed as functional, cell-based. Conditions: for IC50: L1210, 72 h. In short, it runs like this: as §2
Experiment [20] deals with HL-60. Kind of experiment: Cell cycle arrest in human HL60 cells by accumulation at G1 phase at 3 umol/L by flow cytometry relative to control. It is filed as functional. In short, it runs like this:
as §1

For experiment [21], the system named is HL-60. Kind of experiment: Cell cycle arrest in human HL60 cells by accumulation at S phase at 3 umol/L by flow cytometry relative to control. It is filed as functional. In short, it runs like this:
as §1

The subject of experiment [22] is HL-60. Kind of experiment: Cell cycle arrest in human HL60 cells by accumulation at G2/M phase at 3 umol/L by flow cytometry relative to control. The experiment is classed as functional. In short, it runs like this:
as §1

Experiment [23] has as its system HL-60. Kind of experiment: Cell cycle arrest in human HL60 cells by accumulation at S phase at 22.5 umol/L by flow cytometry relative to control. It is filed as functional. In short, it runs like this: as §1
Experiment [24] relates to HL-60. The experiment can be described thus: Cell cycle arrest in human HL60 cells by accumulation at G1 phase at 22.5 umol/L by flow cytometry relative to control. The experiment is classed as functional. In short, it runs like this:
as §1

The test system of experiment [25] is HL-60. Kind of experiment: Cell cycle arrest in human HL60 cells by accumulation at G2/M phase at 22.5 umol/L by flow cytometry relative to control. The experiment is classed as functional. In outline: as §1

For orientation: IC50 means the point on the concentration scale where inhibition reaches its midpoint. In general, EC50 refers to the concentration giving half of the maximal effect. In general, CC50 refers to the concentration giving 50% cytotoxicity. For `[N-]=[N+]=NCc1ncnc2c1ncn2[C@@H]1O[C@H](CO)[C@@H](O)[C@H]1O`, the Activity came to 1.3% in the experiment with HL-60 [1]; 8% in the experiment with HL-60 [2]; 10% in the experiment with HL-60 [3]; 59% with HL-60 [7]; 24% in the experiment with HL-60 [8]; 1.57% in the experiment on HL-60 [9]. Besides, the Activity is listed as 33% with HL-60 [10]; 37% in the experiment with HL-60 [11]; 0.63% in the experiment on HL-60 [12]; 69% in the experiment with HL-60 [13]; 54% in the experiment on HL-60 [15]; 8% in the experiment with HL-60 [18]. In the experiment with HeLa, the result was inactive. Further, the IC50 in the experiment with CCRF-CEM [4] was determined as 0.34 µM; in the experiment on CCRF-CEM [6] it was 0.39 µM; in the experiment with HL-60 [14], 0.78 µM; with HL-60 [19], 1.88 µM; in the experiment with L1210, 1.59 µM. Also, the result in the experiment with HL-60 [5] and in the experiment on HL-60 [17] was Active. In the experiment with Hepatitis C virus, this compound registered a 50% effective concentration (EC50) of 6 µM. For the same compound, the values for the CC50 (with MT4; in [16]) were 32 µM and > 250 µM, respectively.

On to `OC[C@H]1O[C@@H](n2cnc3c(Cn4ccc5ccccc54)ncnc32)[C@H](O)[C@@H]1O`, for which the outcome in the experiment with HeLa and with L1210 was inactive. The IC50 with CCRF-CEM [4] came out at 1.96 µM; with CCRF-CEM [6], 3.4 µM; in the experiment with HL-60 [14] it was 9.1 µM; in the experiment with HL-60 [19], 5.7 µM. Further, in the experiment with Hepatitis C virus, the EC50 amounted to 7.6 µM. The values for the CC50 (in the experiment on MT4; in [16]) were 45 µM and > 250 µM, respectively.

As to `OCCN(CCO)Cc1ncnc2c1ncn2[C@@H]1O[C@H](CO)[C@@H](O)[C@H]1O`, in the experiment with HeLa, the outcome was inactive. Besides, the IC50 in the experiment on CCRF-CEM [4] was 3.72 µM; with CCRF-CEM [6] it was 6.7 µM; in the experiment with HL-60 [14] it was 4.37 µM; with HL-60 [19] it was 14.7 µM; with L1210, 14.3 µM. Moreover, the result in the experiment with HL-60 [5] and in the experiment on HL-60 [17] was Active. The compound also had an EC50 in the experiment on Hepatitis C virus of 15 µM. In [16], the CC50 was found to be 10 µM.

`COCc1ncnc2c1ncn2[C@@H]1O[C@H](CO)[C@@H](O)[C@H]1O`: the result in the experiment with HeLa and in the experiment with L1210 was inactive. The IC50 is 1.14 µM in the experiment with CCRF-CEM [4], 6 µM in the experiment on CCRF-CEM [6], 1.68 µM with HL-60 [14] and 13 µM with HL-60 [19]. Moreover, the result in the experiment on HL-60 [5] and in the experiment on HL-60 [17] was Active. The compound further displayed an EC50 with Hepatitis C virus of 13 µM. The CC50 in [16] was > 100 µM.

On to `CN(Cc1ncnc2c1ncn2[C@@H]1O[C@H](CO)[C@@H](O)[C@H]1O)c1ccccc1`, for which the Activity with HL-60 [20] is given as 1.12%; in the experiment with HL-60 [21], 0.87%; in the experiment on HL-60 [22], 1.08%. For the same compound, the outcome with HeLa, with CCRF-CEM [6] and with L1210 was inactive. The EC50 in the experiment on Hepatitis C virus is 21 µM. The IC50 came out at 3.4 µM in the experiment on HL-60 [14] and 4 µM in the experiment with HL-60 [19]. Besides, the CC50 in [16] stood at 21 µM.

On to `OC[C@H]1O[C@@H](n2cnc3c(CSCc4ccccc4)ncnc32)[C@H](O)[C@@H]1O`, for which the Activity with HL-60 [23] was found to be 0.43%; in the experiment with HL-60 [24], 1.99%; with HL-60 [25] it was 0.88%. Moreover, the outcome in the experiment with HeLa and with L1210 was inactive. The IC50 in the experiment on CCRF-CEM [4] turned out to be 4.65 µM; in the experiment with CCRF-CEM [6] it was 9.2 µM; with HL-60 [14] it was 19.2 µM; with HL-60 [19], 10.7 µM. Moreover, in the experiment with HL-60 [5], the result was Active. For the same compound, the EC50 in the experiment on Hepatitis C virus was > 100 µM. Further, the CC50 in [16] was > 100 µM.

Take `CSCc1ncnc2c1ncn2[C@@H]1O[C@H](CO)[C@@H](O)[C@H]1O`: in the experiment on HeLa, the outcome was inactive. Besides, the IC50 is 3.2 µM in the experiment with CCRF-CEM [4]; 15 µM in the experiment with CCRF-CEM [6]; 5 µM with HL-60 [14]; 13.4 µM in the experiment on HL-60 [19]; > 30 µM with L1210. In the experiment with Hepatitis C virus, this compound gave an EC50 of 10 µM. The CC50 in the experiment with MT4 is 32 µM; in experiment [16] it was > 100 µM.

Consider `OCCSCc1ncnc2c1ncn2[C@@H]1O[C@H](CO)[C@@H](O)[C@H]1O`, for which the result with HeLa, in the experiment with CCRF-CEM [6], in the experiment on HL-60 [19] and in the experiment with L1210 was inactive. The compound further gave an EC50 with Hepatitis C virus of 46 µM. In addition, the CC50 (with MT4; in experiment [16]) was > 100 µM each time.
